Reference: ChEMBL document CHEMBL1154229 (Bioorg Med Chem Lett, 2009)

Columns and labels:
[1] = target: T1, Bifunctional epoxide hydrolase 2 (Homo sapiens, UniProt P34913); test: Inhibition of human soluble epoxide hydrolase
T1 sequence (P34913 whole entry): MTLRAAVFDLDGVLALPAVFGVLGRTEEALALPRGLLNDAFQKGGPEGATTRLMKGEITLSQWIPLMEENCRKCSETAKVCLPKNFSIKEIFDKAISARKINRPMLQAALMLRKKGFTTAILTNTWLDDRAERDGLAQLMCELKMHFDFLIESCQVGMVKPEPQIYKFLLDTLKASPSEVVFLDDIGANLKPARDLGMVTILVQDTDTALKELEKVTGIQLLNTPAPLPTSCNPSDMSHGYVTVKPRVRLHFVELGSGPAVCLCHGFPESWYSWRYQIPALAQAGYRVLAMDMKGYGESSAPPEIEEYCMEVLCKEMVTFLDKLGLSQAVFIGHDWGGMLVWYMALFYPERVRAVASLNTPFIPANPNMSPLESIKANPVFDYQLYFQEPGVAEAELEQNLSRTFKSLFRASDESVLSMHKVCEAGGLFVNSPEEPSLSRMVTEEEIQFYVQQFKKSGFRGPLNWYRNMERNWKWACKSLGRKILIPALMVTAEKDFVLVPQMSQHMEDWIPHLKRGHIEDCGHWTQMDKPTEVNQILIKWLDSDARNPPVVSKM

[2] = target: T2, Bifunctional epoxide hydrolase 2 (Rattus norvegicus, UniProt P80299); test: Inhibition of rat soluble epoxide hydrolase
T2 sequence (P80299 whole entry): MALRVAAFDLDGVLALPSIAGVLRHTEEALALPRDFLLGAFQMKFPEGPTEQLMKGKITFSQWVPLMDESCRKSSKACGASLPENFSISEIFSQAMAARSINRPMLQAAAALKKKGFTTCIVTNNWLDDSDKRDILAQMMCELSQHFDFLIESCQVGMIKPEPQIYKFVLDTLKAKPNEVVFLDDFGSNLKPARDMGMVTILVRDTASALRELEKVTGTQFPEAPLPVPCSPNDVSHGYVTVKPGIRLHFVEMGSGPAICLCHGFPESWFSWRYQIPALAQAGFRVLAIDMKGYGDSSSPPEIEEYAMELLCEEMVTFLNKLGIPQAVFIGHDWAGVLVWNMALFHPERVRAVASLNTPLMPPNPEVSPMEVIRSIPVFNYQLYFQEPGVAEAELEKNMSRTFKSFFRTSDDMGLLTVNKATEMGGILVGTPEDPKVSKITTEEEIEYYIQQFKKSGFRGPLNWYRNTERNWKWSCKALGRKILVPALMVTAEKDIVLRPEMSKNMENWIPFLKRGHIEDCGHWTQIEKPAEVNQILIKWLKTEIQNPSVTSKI

[3] = target: T1, Bifunctional epoxide hydrolase 2; test: Inhibition of human soluble epoxide hydrolase in HEK293 cells assessed as DHET production; assay type: cell-based
In short: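 Whole-cell 14,15-DHET production assay in HEK293 cells, run with or without 10% human serum. Values come from one or two experiments, each in triplicate, with repeats within 20%.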

Epoxide hydrolase 1 = target: T3, Epoxide hydrolase 1 (Homo sapiens, UniProt P07099); test: Inhibition of human microsomal epoxide hydrolase
T3 sequence (P07099 whole entry): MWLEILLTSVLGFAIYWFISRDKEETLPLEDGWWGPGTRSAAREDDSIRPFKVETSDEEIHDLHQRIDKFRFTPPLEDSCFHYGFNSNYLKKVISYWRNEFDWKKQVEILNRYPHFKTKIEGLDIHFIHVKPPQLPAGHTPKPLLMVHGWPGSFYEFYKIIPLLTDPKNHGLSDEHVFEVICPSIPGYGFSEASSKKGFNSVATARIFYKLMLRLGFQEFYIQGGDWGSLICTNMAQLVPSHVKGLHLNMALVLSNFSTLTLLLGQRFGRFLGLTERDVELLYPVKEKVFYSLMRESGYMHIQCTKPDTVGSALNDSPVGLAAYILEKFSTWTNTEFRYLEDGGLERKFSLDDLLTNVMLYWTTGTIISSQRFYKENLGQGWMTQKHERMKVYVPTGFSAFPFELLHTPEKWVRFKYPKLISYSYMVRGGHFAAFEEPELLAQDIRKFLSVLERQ
In short: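 Human mEH used as the counterscreen enzyme. Values come from one or two experiments, each in triplicate, with repeats within 20%.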

Cytochrome P450 2C9 = Cytochrome P450 2C9 (Homo sapiens, UniProt P11712); test: Inhibition of CYP2C9; assay type: ADME
Cytochrome P450 2D6 = Cytochrome P450 2D6 (Homo sapiens, UniProt P10635); test: Inhibition of CYP2D6; assay type: ADME
Cytochrome P450 3A4 = Cytochrome P450 3A4 (Homo sapiens, UniProt P08684); test: Inhibition of CYP3A4; assay type: ADME
[4] = Inhibition of potassium channel IKr
[5] = target: Sodium channel protein type 5 subunit alpha (Homo sapiens, UniProt Q14524); test: Inhibition of Nav1.5 channel
L-type calcium channel = test: Inhibition of calcium channel diltiazem binding site

Cytochrome P450 2C9, sequence (P11712 whole entry): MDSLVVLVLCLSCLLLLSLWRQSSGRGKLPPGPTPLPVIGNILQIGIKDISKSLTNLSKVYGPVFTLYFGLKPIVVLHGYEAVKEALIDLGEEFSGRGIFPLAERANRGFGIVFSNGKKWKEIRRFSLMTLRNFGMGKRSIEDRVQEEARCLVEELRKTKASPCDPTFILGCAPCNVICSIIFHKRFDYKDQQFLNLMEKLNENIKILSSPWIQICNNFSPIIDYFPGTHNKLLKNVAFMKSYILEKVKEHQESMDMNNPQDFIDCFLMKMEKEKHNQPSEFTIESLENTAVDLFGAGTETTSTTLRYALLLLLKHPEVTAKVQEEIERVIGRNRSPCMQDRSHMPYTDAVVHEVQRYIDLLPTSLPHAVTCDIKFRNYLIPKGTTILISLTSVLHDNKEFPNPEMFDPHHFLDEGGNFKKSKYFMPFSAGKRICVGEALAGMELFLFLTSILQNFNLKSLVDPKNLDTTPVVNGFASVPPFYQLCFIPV
Sodium channel protein type 5 subunit alpha, sequence (Q14524 whole entry): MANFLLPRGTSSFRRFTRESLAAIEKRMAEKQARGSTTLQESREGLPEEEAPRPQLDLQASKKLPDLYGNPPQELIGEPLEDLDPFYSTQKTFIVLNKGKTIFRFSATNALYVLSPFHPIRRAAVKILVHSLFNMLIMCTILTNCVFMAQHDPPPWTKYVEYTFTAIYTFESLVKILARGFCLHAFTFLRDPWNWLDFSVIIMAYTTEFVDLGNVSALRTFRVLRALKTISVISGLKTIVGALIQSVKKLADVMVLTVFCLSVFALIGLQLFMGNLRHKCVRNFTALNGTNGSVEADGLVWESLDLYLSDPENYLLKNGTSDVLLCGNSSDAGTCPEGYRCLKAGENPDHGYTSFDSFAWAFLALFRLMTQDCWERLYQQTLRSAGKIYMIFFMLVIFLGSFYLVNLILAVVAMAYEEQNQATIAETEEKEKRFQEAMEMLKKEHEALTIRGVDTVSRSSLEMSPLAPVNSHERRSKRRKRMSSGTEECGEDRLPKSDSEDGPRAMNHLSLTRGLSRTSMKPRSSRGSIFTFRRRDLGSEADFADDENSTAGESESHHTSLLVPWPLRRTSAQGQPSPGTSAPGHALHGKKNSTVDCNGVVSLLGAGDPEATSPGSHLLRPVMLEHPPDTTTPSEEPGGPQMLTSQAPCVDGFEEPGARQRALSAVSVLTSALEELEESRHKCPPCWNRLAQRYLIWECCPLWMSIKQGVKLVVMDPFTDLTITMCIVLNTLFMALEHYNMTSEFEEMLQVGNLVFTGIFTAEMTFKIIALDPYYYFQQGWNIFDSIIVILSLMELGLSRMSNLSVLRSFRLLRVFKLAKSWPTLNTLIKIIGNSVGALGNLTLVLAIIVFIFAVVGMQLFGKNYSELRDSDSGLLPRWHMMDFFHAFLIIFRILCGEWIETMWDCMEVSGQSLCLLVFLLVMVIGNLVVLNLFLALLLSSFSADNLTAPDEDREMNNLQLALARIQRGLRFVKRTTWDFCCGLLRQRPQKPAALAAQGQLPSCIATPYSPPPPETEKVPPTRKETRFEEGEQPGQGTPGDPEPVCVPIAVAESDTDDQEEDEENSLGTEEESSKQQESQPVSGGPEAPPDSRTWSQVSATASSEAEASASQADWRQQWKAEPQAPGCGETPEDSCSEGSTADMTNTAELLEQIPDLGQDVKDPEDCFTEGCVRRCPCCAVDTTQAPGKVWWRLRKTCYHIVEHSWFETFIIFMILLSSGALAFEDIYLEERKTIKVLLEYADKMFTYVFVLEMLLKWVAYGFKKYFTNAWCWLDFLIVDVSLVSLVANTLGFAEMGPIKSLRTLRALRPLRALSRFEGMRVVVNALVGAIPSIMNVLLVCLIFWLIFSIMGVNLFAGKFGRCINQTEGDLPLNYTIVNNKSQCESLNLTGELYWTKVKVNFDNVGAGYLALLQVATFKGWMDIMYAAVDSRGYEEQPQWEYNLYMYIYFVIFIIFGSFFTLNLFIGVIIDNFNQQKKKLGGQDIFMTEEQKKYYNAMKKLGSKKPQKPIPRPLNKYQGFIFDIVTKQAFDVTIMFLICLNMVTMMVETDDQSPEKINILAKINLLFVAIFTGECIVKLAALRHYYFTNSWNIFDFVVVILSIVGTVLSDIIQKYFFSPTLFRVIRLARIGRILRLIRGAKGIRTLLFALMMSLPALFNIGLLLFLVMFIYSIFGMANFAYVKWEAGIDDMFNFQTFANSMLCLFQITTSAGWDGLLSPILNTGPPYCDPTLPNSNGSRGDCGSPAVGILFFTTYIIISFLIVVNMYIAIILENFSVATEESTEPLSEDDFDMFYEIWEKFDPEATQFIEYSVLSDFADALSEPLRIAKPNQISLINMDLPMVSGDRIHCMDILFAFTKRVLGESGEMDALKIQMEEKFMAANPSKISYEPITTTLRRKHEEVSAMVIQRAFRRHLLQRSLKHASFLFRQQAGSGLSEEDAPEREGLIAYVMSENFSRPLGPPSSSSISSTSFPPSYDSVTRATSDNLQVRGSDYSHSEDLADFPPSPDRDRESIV
Cytochrome P450 3A4, sequence (P08684 whole entry): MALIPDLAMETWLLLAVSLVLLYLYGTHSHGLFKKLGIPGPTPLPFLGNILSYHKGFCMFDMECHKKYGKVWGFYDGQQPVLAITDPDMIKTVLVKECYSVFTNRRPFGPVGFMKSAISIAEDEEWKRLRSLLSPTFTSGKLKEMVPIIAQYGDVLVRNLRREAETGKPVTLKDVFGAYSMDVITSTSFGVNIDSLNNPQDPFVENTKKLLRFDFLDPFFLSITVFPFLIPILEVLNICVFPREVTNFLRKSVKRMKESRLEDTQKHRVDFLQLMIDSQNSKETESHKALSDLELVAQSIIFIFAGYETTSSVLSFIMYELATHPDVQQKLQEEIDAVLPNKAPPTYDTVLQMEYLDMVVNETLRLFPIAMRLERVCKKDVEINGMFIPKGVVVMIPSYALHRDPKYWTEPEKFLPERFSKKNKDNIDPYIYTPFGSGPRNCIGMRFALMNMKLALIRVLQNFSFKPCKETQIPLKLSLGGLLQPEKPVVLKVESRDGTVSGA
Cytochrome P450 2D6, sequence (P10635 whole entry): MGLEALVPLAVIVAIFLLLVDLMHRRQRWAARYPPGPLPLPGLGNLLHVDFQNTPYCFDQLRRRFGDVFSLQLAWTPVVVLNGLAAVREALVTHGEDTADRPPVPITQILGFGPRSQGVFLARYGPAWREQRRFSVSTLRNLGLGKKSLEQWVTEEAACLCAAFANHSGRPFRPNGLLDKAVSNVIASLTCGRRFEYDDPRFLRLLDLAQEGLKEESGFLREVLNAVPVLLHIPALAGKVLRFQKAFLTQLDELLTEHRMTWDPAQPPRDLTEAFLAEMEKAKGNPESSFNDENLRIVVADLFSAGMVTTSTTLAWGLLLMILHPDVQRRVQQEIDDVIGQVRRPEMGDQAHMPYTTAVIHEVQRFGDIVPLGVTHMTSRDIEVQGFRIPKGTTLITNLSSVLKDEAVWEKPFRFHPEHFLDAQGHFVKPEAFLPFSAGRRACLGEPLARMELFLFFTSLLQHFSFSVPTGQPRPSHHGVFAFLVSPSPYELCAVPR

IC50 [1] [µM] | IC50 [2] [µM] | IC50 [3] [µM] | IC50 (Epoxide hydrolase 1) [µM] | IC50 (Cytochrome P450 2C9) [µM] | IC50 (Cytochrome P450 2D6) [µM] | IC50 (Cytochrome P450 3A4) [µM] | IC50 (L-type calcium channel) [µM] | Compound | IC50 [4] [µM] | IC50 [5] [µM]
0.005 | 0.12 | < 0.001 | > 100 | > 10 | > 10 | > 10 | > 30 | O=C(O)CCC1(c2ccc(C(F)(F)F)cc2)CCCN(C(=O)Nc2ccc(Cl)cc2)C1 (stereo unspecified) | > 30 | > 10
0.028 | 0.331 | – | – | > 10 | > 10 | > 10 | > 30 | O=C(O)CCC1(c2cccnc2)CCCN(C(=O)Nc2ccc(Cl)cc2)C1 (stereo unspecified) | > 30 | > 10
– | 0.207 | – | – | < 10 | > 10 | > 10 | 19 | CC1(c2ccccc2)CCCN(C(=O)Nc2noc3ccccc23)C1 (stereo unspecified) | 18 | < 10
0.008 | 0.011 | – | > 100 | < 10 | > 10 | < 10 | 0.7 | CC1(c2ccccc2)CCCN(C(=O)NCc2ccc(-c3ccccc3C(F)(F)F)cc2)C1 (stereo unspecified) | 0.2 | > 1
– | 0.032 | < 0.001 | > 100 | 10 | > 10 | 10 | 4 | CNC(=O)CCC1(c2ccccc2)CCCN(C(=O)Nc2ccc(Cl)cc2)C1 (stereo unspecified) | 8 | > 10
0.014 | 0.007 | – | 22 | – | – | < 10 | – | CC1(c2ccccc2)CCCN(C(=O)NCc2ccc(-c3cccc(Cl)c3)cc2)C1 (stereo unspecified) | 2 | –
0.0014 | 0.034 | 0.0014 | > 100 | > 10 | > 10 | > 10 | – | O=C(CCC1(c2ccccc2)CCCN(C(=O)Nc2ccc(Cl)cc2)C1)Nc1nn[nH]n1 (stereo unspecified) | 27 | –
– | 0.413 | < 0.001 | – | < 10 | > 10 | > 10 | > 30 | O=C(O)CCC1(c2ccc(-c3ccccc3)cc2)CCCN(C(=O)Nc2ccc(OC(F)(F)F)cc2)C1 (stereo unspecified) | 21 | < 10
< 0.001 | 0.003 | – | – | – | – | – | – | COC(=O)CCC1(c2ccccc2)CCCN(C(=O)Nc2ccc(Cl)cc2)C1 (stereo unspecified) | – | –
– | 0.016 | < 0.001 | > 100 | > 10 | > 10 | > 10 | 7 | N#CCCC1(c2ccccc2)CCCN(C(=O)Nc2ccc(Cl)cc2)C1 (stereo unspecified) | 10 | > 10
– | 0.019 | 0.003 | > 100 | < 10 | 10 | < 10 | – | CC1(c2ccccc2)CCCN(C(=O)NCCc2ccc3nccnc3c2)C1 (stereo unspecified) | 9 | –
0.012 | 0.176 | – | > 100 | > 10 | > 10 | > 10 | > 30 | O=C(O)CCC1(c2cccc(C(F)(F)F)c2)CCCN(C(=O)Nc2ccc(Cl)cc2)C1 (stereo unspecified) | > 30 | > 10
0.03 | 0.467 | – | > 100 | 10 | > 10 | > 10 | > 30 | O=C(O)CCC1(c2ccncc2)CCCN(C(=O)Nc2ccc(Cl)cc2)C1 (stereo unspecified) | > 30 | > 10
0.007 | 0.006 | – | – | < 10 | > 10 | > 10 | 0.9 | CC1(c2ccccc2)CCCN(C(=O)Nc2ccc(-c3ccccc3)cc2)C1 (stereo unspecified) | 21 | < 10
0.55 | 0.349 | – | > 100 | > 10 | > 10 | < 10 | 15 | CC1(c2ccccc2)CCCN(C(=O)Nc2ccncc2)C1 (stereo unspecified) | 5 | > 10
0.007 | – | 0.008 | 3 | > 10 | > 10 | < 10 | – | CC1(c2ccccc2)CCCN(C(=O)NCCCc2cccnc2)C1 (stereo unspecified) | 5 | –
0.003 | 0.031 | – | – | > 10 | > 10 | < 10 | 1 | CCN(CC)C(=O)CCC1(c2ccccc2)CCCN(C(=O)Nc2ccc(Cl)cc2)C1 (stereo unspecified) | 6 | > 10
0.0013 | 0.01 | < 0.001 | > 100 | < 10 | > 10 | < 10 | 5 | O=C(Nc1ccc(Cl)cc1)N1CCCC(CCCO)(c2ccccc2)C1 (stereo unspecified) | 6 | > 10
0.052 | 0.398 | 0.038 | > 100 | > 10 | > 10 | > 10 | > 30 | O=C(O)CC1(c2ccccc2)CCCN(C(=O)Nc2ccc(Cl)cc2)C1 (stereo unspecified) | > 30 | > 10
0.001 | 0.003 | < 0.001 | 47 | < 10 | 10 | < 10 | 0.5 | CC1(c2ccccc2)CCCN(C(=O)NCc2ccc(-c3ccccn3)cc2)C1 (stereo unspecified) | 4 | > 10
0.019 | 0.29 | – | – | > 10 | > 10 | > 10 | > 30 | O=C(O)CCC1(c2ccccn2)CCCN(C(=O)Nc2ccc(Cl)cc2)C1 (stereo unspecified) | > 30 | > 10
– | 0.006 | 0.003 | 14 | < 10 | 10 | > 10 | 1 | CC1(c2ccccc2)CCCN(C(=O)NCc2ccc(-c3ccc4[nH]ccc4c3)cc2)C1 (stereo unspecified) | 0.8 | > 10
0.016 | 0.07 | < 0.001 | > 100 | > 10 | > 10 | > 10 | > 30 | O=C(O)CCC1(c2ccccc2C(F)(F)F)CCCN(C(=O)Nc2ccc(Cl)cc2)C1 (stereo unspecified) | > 30 | > 10
– | 0.176 | 0.006 | > 100 | > 10 | > 10 | > 10 | > 30 | O=C(O)CCCC1(c2ccccc2)CCCN(C(=O)Nc2ccc(Cl)cc2)C1 (stereo unspecified) | > 30 | > 10
0.001 | 0.004 | < 0.001 | > 100 | < 10 | – | < 10 | 10 | CC1(c2ccccc2)CCCN(C(=O)N[C@H]2C[C@@H]2c2ccccc2)C1 (stereo partly specified) | 26 | > 10
0.008 | 0.1 | < 0.001 | – | > 10 | > 10 | > 10 | 26 | O=C(CCC1(c2ccccc2)CCCN(C(=O)Nc2ccc(Cl)cc2)C1)N1CCOCC1 (stereo unspecified) | 29 | > 10
